Experimental data taken from PMC6828636 (European Journal of Drug Metabolism and Pharmacokinetics, 2019).
Where two headings read alike, the source gives them in different places.

Tests used:
[1] = molecular target: CYP2E1 (Homo sapiens, UniProt P05181); assay: CYP2E1 inhibition in human liver microsomes; type: in vitro ADME
Procedure, shortened: (§1)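 Pooled human liver microsomes were incubated with standard CYP-selective substrates, with and without test compound at 0.03–100 μM. Standard selective inhibitors for each isoform ran in parallel as positive controls. Read-out was IC50. For CYP3A4 only, time-dependent inhibition was also tested after 30 min preincubation, using midazolam and testosterone as substrates.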

[2] = molecular target: OAT1 (Homo sapiens, UniProt Q4U2R8); assay: OAT1 uptake inhibition in transfected HEK cells; type: in vitro ADME
Procedure, shortened: (§2)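 HEK cells overexpressing NTCP, OAT1, OAT3, OATP2B1, OCT1 or OCT2 were incubated with probe substrate. Pairs were estrone 3-sulfate/cyclosporin A (NTCP), PAH/probenecid (OAT1), furosemide/probenecid (OAT3), estrone 3-sulfate/glibenclamide (OATP2B1), 3H-MPP+/decynium 22 (OCT1) and 3H-MPP+/imipramine (OCT2). IC50 was determined with and without test compound, at ≤50 µM for the parent and ≤10 µM for the metabolite.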

[3] = molecular target: T1, CYP2C8 (Homo sapiens, UniProt P10632); assay: CYP2C8 inhibition in human liver microsomes; type: in vitro ADME
T1 sequence (P10632 1-490): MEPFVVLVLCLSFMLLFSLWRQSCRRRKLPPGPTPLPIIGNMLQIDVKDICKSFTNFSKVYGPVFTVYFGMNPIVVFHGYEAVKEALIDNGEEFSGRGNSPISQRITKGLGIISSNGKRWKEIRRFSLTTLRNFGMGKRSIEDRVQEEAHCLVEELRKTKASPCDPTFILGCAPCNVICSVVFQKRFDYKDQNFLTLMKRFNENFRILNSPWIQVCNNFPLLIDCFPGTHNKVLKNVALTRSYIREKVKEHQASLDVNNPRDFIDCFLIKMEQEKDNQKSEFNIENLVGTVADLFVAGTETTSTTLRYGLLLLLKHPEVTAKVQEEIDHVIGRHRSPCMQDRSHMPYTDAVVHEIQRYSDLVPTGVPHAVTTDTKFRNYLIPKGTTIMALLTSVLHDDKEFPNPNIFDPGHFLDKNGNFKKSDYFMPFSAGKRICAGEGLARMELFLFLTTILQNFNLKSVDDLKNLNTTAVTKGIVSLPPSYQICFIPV
Procedure, shortened: as §1

[4] = system: CYP3A4; assay: CYP3A4 induction in primary-cultured human hepatocytes; type: in vitro ADME; details: for induction of CYP3A4 enzymatic activity: three donors, 3 days dosing, 0.005–10 mg/l
[5] = molecular target: T2, CYP2A6 (Homo sapiens, UniProt P11509); assay: CYP2A6 inhibition in human liver microsomes; type: in vitro ADME
T2 sequence (P11509 1-494): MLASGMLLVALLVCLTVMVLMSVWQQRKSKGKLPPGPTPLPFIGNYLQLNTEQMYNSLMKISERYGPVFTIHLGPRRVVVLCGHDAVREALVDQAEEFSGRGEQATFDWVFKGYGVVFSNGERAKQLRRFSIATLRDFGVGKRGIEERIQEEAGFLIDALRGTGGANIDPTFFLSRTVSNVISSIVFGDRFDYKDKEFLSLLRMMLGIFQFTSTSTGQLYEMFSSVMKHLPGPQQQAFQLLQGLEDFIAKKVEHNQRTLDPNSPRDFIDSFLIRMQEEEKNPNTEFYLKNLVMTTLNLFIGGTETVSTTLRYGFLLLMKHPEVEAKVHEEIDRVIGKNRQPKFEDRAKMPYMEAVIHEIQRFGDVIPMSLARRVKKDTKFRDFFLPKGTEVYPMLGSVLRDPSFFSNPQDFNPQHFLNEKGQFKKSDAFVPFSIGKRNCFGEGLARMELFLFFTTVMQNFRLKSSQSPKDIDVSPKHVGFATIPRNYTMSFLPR
Procedure, shortened: as §1

[6] = molecular target: OCT2 (Homo sapiens, UniProt O15244); assay: OCT2 uptake inhibition in transfected HEK cells; type: in vitro ADME
Procedure, shortened: as §2

[7] = molecular target: MRP2 (Homo sapiens, UniProt Q92887); assay: MRP2 inhibition in transfected HEK cells; type: in vitro ADME
Procedure, shortened: (§3)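 HEK cells were transfected with MRP2, MATE1 or MATE2-K. Pairs were CDCF/benzbromarone (MRP2), metformin/cimetidine (MATE1) and metformin/pyrimethamine (MATE2-K). Probe transport was assessed with and without test compound, and IC50 was determined.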

[8] = molecular target: BSEP (Homo sapiens, UniProt O95342); assay: BSEP inhibition in sandwich-cultured human hepatocytes; type: in vitro ADME
Procedure, shortened: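 Sandwich-cultured human hepatocytes were used. Probe substrate was taurocholic acid, with cyclosporin as reference inhibitor. Probe transport was measured without and with test compound to derive IC50. Protein was added to the medium for one tested compound, permitting a higher test concentration.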

[9] = molecular target: MATE2-K (Homo sapiens, UniProt Q86VL8); assay: MATE2-K inhibition in transfected HEK cells; type: in vitro ADME
Procedure, shortened: as §3

[10] = molecular target: T3, CYP2B6 (Homo sapiens, UniProt P20813); assay: biochemical; type: in vitro ADME
T3 sequence (P20813 1-491): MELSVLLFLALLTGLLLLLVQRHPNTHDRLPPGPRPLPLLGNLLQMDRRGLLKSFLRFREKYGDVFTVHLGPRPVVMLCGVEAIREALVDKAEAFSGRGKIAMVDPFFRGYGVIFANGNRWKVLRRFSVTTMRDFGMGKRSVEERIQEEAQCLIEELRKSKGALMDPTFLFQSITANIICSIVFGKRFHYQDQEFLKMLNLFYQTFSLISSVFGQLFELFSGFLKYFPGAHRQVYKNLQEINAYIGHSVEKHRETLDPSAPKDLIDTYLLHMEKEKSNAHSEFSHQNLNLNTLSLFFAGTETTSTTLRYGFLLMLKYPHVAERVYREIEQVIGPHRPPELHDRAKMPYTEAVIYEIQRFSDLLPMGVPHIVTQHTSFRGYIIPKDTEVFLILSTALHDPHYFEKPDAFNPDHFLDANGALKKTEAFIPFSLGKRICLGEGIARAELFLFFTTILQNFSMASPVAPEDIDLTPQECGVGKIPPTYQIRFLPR

[11] = system: CYP3A4; assay: Relative induction score; set-up: species or system human; details: sensitive CYP3A4 substrate midazolam
Procedure, shortened: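 The relative induction score (RIS) method was applied to CYP3A4 induction data from hepatocytes of three donors treated for 3 days. Strong, moderate and weak reference inducers (rifampicin, bosentan, pioglitazone) served as calibrators for estimating clinical DDI risk.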

MRP2, sequence (Q92887 whole entry): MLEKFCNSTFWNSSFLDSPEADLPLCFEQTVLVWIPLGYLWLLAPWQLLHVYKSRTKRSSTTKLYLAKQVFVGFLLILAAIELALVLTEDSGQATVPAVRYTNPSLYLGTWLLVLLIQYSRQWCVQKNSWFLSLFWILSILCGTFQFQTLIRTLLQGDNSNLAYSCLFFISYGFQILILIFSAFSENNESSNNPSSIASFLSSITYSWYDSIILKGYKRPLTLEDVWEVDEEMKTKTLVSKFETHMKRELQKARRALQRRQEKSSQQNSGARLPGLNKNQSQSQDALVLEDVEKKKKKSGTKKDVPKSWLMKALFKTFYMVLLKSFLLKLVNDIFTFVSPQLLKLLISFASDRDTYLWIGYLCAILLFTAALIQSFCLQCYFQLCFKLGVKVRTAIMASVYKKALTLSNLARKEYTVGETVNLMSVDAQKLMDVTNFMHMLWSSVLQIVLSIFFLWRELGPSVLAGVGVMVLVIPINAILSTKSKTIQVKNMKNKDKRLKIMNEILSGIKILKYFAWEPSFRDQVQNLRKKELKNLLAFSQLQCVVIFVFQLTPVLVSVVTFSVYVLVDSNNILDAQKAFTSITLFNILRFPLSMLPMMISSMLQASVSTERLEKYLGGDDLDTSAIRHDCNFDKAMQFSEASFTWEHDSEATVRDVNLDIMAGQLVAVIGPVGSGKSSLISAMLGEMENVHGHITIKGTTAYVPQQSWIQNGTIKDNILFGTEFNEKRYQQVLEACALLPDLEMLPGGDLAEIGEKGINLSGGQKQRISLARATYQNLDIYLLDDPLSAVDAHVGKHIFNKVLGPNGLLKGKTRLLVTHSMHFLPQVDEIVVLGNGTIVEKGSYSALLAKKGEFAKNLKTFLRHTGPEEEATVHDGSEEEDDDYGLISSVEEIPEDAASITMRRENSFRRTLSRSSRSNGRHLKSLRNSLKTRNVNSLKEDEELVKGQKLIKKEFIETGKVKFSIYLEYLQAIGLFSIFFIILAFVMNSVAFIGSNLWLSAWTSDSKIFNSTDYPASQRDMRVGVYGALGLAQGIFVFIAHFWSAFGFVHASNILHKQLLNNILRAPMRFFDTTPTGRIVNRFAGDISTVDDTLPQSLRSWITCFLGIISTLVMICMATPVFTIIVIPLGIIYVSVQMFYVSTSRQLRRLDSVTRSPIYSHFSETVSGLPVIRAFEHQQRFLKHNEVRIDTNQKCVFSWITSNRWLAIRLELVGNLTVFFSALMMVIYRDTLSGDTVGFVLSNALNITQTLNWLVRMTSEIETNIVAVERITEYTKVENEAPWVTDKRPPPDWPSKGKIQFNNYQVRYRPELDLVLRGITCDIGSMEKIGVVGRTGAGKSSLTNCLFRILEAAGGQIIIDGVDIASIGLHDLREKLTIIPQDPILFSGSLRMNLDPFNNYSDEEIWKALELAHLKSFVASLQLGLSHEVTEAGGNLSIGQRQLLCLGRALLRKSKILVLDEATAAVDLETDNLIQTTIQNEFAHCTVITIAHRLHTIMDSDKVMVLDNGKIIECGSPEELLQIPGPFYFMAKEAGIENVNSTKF
CYP2E1, sequence (P05181 whole entry, canonical isoform): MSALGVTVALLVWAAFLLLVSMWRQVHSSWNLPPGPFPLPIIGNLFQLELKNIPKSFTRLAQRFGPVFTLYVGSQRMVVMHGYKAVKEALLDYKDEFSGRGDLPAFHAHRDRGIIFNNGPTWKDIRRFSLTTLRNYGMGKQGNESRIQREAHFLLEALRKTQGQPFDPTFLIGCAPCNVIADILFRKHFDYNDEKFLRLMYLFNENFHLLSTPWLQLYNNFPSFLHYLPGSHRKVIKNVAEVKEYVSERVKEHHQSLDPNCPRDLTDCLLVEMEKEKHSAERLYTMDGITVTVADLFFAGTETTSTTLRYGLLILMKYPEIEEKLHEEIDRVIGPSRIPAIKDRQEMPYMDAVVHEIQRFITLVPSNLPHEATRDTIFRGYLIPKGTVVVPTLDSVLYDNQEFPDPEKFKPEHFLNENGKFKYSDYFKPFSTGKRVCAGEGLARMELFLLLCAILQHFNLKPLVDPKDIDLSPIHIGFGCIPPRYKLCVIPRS
OCT2, sequence (O15244 whole entry): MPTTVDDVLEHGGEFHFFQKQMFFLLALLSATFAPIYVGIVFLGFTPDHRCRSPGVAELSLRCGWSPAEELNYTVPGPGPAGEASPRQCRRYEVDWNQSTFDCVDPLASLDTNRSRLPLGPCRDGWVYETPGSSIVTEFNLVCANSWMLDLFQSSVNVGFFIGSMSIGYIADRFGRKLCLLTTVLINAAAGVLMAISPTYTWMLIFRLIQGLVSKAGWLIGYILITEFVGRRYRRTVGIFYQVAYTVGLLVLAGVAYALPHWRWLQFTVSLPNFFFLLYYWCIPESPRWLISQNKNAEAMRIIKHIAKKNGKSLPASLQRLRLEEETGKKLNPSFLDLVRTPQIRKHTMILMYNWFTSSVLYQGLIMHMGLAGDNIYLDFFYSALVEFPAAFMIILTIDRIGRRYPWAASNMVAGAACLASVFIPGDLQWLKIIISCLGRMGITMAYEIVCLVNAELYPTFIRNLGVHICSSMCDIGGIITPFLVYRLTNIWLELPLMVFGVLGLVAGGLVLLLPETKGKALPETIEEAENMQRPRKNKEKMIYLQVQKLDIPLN
OAT1, sequence (Q4U2R8 whole entry): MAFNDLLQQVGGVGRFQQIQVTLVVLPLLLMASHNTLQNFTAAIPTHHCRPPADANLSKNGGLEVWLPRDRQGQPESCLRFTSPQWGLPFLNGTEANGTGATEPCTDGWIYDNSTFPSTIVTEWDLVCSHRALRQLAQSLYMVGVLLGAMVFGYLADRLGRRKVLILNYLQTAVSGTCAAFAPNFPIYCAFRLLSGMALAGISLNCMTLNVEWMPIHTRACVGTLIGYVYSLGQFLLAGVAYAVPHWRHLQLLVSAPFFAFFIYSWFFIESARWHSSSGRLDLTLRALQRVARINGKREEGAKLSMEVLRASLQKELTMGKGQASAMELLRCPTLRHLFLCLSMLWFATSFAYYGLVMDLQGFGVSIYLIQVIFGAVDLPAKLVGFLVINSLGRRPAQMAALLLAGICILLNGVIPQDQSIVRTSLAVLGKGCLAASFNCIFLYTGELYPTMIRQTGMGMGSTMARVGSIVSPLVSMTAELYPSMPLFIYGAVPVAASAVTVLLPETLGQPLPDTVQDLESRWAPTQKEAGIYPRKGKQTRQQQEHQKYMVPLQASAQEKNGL
BSEP, sequence (O95342 whole entry): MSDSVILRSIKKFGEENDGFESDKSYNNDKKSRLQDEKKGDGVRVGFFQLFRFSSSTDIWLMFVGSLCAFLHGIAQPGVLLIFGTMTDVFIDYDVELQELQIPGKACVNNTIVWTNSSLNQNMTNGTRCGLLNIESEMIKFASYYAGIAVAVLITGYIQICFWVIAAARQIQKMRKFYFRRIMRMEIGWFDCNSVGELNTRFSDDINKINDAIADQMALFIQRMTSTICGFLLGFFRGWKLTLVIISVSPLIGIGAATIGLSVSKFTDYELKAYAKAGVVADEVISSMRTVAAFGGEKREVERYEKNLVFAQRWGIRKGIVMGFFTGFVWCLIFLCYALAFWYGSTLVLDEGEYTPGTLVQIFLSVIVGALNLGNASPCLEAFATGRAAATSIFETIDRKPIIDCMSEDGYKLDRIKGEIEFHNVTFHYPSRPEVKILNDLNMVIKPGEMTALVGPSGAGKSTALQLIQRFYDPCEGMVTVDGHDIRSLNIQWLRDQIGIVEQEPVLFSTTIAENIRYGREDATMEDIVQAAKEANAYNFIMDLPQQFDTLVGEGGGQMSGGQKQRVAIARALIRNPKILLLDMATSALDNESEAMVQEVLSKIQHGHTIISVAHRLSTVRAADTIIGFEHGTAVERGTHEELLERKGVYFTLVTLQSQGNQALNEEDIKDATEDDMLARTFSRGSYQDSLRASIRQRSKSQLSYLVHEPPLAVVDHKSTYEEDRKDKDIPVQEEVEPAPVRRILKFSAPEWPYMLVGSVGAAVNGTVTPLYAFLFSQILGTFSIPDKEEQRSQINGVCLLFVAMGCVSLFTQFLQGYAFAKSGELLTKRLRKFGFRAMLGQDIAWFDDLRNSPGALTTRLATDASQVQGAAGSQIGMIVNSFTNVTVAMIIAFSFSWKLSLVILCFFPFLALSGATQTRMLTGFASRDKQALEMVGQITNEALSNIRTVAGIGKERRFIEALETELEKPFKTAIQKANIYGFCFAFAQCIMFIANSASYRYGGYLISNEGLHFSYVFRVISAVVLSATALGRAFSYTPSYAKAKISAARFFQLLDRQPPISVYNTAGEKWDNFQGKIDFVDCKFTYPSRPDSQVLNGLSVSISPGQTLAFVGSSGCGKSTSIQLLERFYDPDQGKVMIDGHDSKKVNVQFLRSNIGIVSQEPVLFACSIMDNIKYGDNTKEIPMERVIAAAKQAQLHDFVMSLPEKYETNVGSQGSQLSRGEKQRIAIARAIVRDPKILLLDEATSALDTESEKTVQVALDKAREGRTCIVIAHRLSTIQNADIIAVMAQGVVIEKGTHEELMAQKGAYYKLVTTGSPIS
MATE2-K, sequence (Q86VL8 1-566 isoform Q86VL8-3): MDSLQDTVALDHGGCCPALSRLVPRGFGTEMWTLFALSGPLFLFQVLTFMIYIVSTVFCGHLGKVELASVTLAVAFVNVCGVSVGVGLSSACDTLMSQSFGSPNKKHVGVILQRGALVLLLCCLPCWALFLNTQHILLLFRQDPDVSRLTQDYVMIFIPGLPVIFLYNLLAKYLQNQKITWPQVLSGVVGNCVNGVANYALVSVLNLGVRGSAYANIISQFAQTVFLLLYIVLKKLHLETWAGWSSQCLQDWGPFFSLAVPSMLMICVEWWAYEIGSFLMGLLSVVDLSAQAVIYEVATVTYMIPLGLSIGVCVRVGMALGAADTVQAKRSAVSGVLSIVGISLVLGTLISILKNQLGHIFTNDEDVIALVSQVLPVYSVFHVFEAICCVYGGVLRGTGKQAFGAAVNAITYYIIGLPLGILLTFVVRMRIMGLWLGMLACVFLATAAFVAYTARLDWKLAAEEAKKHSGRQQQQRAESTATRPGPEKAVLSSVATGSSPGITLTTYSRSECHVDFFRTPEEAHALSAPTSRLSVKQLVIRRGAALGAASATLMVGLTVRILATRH

SMILES: CC(O)c1cc(C(=O)N[C@@H](C)Cn2ccc(-c3ccc(C#N)c(Cl)c3)n2)[nH]n1 (some centres unmarked) [Darolutamide, darolutamide]
- IC50 [1]: > 100 µM
- IC50 [2]: > 50 µM
- IC50 [3]: > 100 µM
- CYP3A4 induction as % of rifampicin response [4]: 28%
- induction of CYP3A4 enzymatic activity [4]: ≤ 5.3 fold
- IC50 [5]: > 100 µM
- IC50 [6]: > 50 µM
- IC50 [7]: > 50 µM
- IC50 [8]: > 60 µM
- IC50 [9]: 9.5 µM
- IC50 [10]: > 100 µM
- Overall assessment of CYP3A4 induction (RIS method) [11]: moderate-to-strong inducers

SMILES: CC(=O)c1cc(C(=O)N[C@@H](C)Cn2ccc(-c3ccc(C#N)c(Cl)c3)n2)[nH]n1 [Keto-darolutamide, keto-darolutamide]
- IC50 ([1]; read-out: IC50, CYP2E1, human liver microsomes, substrate chlorzoxazone): > 100 µM
- IC50 ([2]; read-out: IC50, OAT1, HEK cells, substrate PAH, reference probenecid): > 2 µM
- IC50 ([3]; read-out: IC50, CYP2C8, human liver microsomes, substrate paclitaxel): 48.6 µM
- induction of CYP3A4 enzymatic activity [4]: ≤ 5.4 fold
- IC50 ([5]; read-out: IC50, CYP2A6, human liver microsomes, substrate coumarin): > 100 µM
- IC50 ([6]; read-out: IC50, OCT2, HEK cells, substrate 3H-MPP+, reference imipramine): > 2 µM
- IC50 ([7]; read-out: IC50, MRP2, HEK cells, substrate CDCF, reference benzbromarone): > 10 µM
- IC50 ([8]; read-out: IC50, BSEP, sandwich-cultured human hepatocytes, taurocholic acid/cyclosporin, higher test concentration possible because of addition of protein to the assay media): > 300 µM
- IC50 ([9]; read-out: IC50, MATE2 K, HEK cells, substrate metformin, reference pyrimethamine): 3 µM
- IC50 ([10]; read-out: IC50, CYP2B6, human liver microsomes, substrate bupropion): 54.2 µM
- Overall assessment of CYP3A4 induction (RIS method) [11]: weak-to-moderate inducer
